ZTA counter: counter-screen for EBNA-1 inhibitors: inhibitors of Epstein-Barr virus ZTA. 320,000 compounds, 0.15% hits. ZTA-DNA binding, fluorescence polarization. AID 2234. P03206. inhibition, % at 11 µM; in the data active = inhibition above about 33%
EBNA-1 inh: EBNA-1 DNA-binding inhibitors, primary screen, biochemical, fluorescence polarization. inhibition, % at 14.8 µM. 300,000 compounds, 0.34% hits; in the data active = inhibition above about 28%
LANA-H2A inh: blockers of LANA interaction with H2A/H2B – biochemical, FP readout, HTS, primary screen; Protein LANA1 (Human herpesvirus 8 type P (isolate GK18)), Q9QR71; cell-free LANA-H2A/H2B peptide, fluorescence polarization; inhibition, % (test concentration not listed); 320,000 compounds, 0.6% hits; in the data active = inhibition mostly above about 10%, no sharp cut-off; inactive = mostly below about 6.7%
CSN deneddyl inh: inhibitors of CSN-mediated cullin deneddylation, primary screen, biochemical, fluorescence polarization, uHTS | COP9 signalosome complex subunit 5 (Homo sapiens), Q92905 | Purified CSN, SCF-Nedd8-OG deneddylation | inhibition, % at 12.5 µM | 360,000 compounds, 0.38% hits | AID 651999, 2013;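 active = pattern-corrected inhibition above about 35%, with an unprinted fluorescence ratio check between 0.5 and 1.5, limit read from the data, passing the limit was not always enough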;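 note: 0% = enzyme with substrate and 100% = substrate without enzyme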
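Schedule: reaction 90 min, room temperature / Assay system: HEK293T-derived human Csn5 enzyme / Input: Csn5 at 0.24 nM final / Measure: inhibition of Csn5 cleavage, % / Control set: substrate-only high control, full reaction low control / Technique: fluorescence polarization of the substrate / Buffer or medium: Tris/NaCl/DTT buffer, pH 7.5 / Reagent: SCFSkp2-Nedd8OG substrate at 10 nM final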
Bfl-1 A1 inh: caspase 3/7 activation in MEF A1-2A-BIM cells, primary screen, A1 inhibitor project, cell-based, luminescence, HTS; Caspase-Glo 3/7 luminescence, 3 h; percent of clofoctol response, vehicle zero; caspase activation, % (test concentration not listed); 330,000 compounds, 0.066% hits; AID 2462, 2010;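 active = over half of replicate activation scores above 10%, or exactly half above 10 with the replicate mean above 10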
HNF4A DNA FP: change in binding of human HNF4A to DNA, primary screen, biochemical, fluorescence polarization, FITC-DNA; Hepatocyte nuclear factor 4-alpha (Homo sapiens), P41235; 1 h; activity change, % at 10 µM; 360,000 compounds, 0.3% hits; in the data active = activity change above about 30%, passing the limit was not always enough
CSN5 deneddyl: Csn5 deneddylation inhibitors, confirmation, biochemical, fluorescence polarization, single concentration, SCF-Nedd8OG substrate. shares compounds with CSN deneddyl inh. AID 720654, 2013. 540 compounds, 62% hits. Csn5 deneddylation of SCF-Nedd8OG, 90 min. inhibition, % at 16.6 µM; in the data active = inhibition above about 50%;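 note: 0% = DMSO with enzyme and 100% = no enzyme wells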
MMP2 cntr CSN: MMP-2 protease inhibition counter-screen, confirmation, counter-screen for CSN deneddylation inhibitor project, biochemical, fluorescence, single concentration; shares compounds with CSN deneddyl inh; recombinant MMP-2, FRET substrate fluorescence, 60 min; inhibition, % at 16.6 µM; 540 compounds, 33% hits;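 active = corrected plate-normalized z-score of 5 or more, or -5 or less, or inhibition of 15% or more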;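 note: plate controls were DMSO wells with enzyme for no effect and buffer wells lacking MMP-2 for full effect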
Target sequence (P08253 whole entry, looked up): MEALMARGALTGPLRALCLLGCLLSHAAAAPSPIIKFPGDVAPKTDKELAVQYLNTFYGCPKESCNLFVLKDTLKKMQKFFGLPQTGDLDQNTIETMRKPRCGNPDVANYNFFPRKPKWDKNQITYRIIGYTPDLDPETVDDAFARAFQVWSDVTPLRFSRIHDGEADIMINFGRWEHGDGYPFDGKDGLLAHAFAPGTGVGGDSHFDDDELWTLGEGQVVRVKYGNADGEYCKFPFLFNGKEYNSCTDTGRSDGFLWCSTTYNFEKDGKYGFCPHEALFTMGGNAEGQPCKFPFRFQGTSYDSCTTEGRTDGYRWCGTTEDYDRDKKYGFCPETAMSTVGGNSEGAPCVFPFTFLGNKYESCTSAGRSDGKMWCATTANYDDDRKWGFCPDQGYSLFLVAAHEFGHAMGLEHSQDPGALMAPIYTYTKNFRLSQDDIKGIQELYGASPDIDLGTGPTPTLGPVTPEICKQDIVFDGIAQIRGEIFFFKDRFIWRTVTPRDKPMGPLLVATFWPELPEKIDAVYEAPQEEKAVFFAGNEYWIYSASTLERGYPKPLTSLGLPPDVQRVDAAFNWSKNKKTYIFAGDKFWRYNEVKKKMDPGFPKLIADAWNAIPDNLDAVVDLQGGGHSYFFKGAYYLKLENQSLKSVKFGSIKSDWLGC
Thrombin counter: counter-screen for CSN deneddylation inhibitors: bovine thrombin inhibition | bovine thrombin cleavage of Ub4-pepOG, fluorescence polarization | shares compounds with CSN deneddyl inh | inhibition, % at 16.6 µM | 540 compounds, 49% hits;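 active = inhibition at or above a set limit, with a fluorescence interference ratio between 0.5 and a set maximum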
Active calls of the source: *. Hits are enriched below; roughly 1.5% of the tested compounds scored in any of these assays.

How did CCCCNc1ccc(C(CC(N)=O)NC(=O)Cc2ccc(Br)cc2)cc1[N+](=O)[O-] (stereo not drawn) do in these assays?
ZTA counter: -7; EBNA-1 inh: 7; LANA-H2A inh: 0; CSN deneddyl inh: 10; Bfl-1 A1 inh: 0; HNF4A DNA FP: 28

How did O=C(N/N=C/c1sc(=O)n(Cc2ccc(Br)cc2)c1Cl)c1ccco1 do in these assays?
ZTA counter: -7; EBNA-1 inh: 10; LANA-H2A inh: -2; CSN deneddyl inh: 42*; Bfl-1 A1 inh: -1; HNF4A DNA FP: 21; CSN5 deneddyl: 47; MMP2 cntr CSN: 54*; Thrombin counter: 14

Results for CCN1C(=O)/C(=C/N2CCc3ccccc32)SC1=S ?
ZTA counter: 7; EBNA-1 inh: 0; LANA-H2A inh: 7; CSN deneddyl inh: 37*; Bfl-1 A1 inh: -6; HNF4A DNA FP: 50; CSN5 deneddyl: 104*; MMP2 cntr CSN: 1; Thrombin counter: -9

Results for Cc1ccc(-n2c(SCC(=O)N/N=C/c3c(C)nn(-c4ccccc4)c3C)nc3ccccc3c2=O)cc1 ?
ZTA counter: -1; EBNA-1 inh: 23; LANA-H2A inh: -6; CSN deneddyl inh: -7; Bfl-1 A1 inh: 0; HNF4A DNA FP: 0

Results for O=C(/C=C/Nc1ccc(Nc2ccccc2)cc1)c1cccs1 ?
CSN deneddyl inh: 37*; HNF4A DNA FP: 57*; CSN5 deneddyl: 94*; MMP2 cntr CSN: 7; Thrombin counter: -2

Results for CSCc1cc(C(=O)NC2CC2)c(N)s1 ?
CSN deneddyl inh: 5; HNF4A DNA FP: 5

Results for Cc1ccc(N=C2NC(=O)/C(=C/C=C/c3ccco3)S2)cc1 ?
ZTA counter: -4; EBNA-1 inh: 2; LANA-H2A inh: 5; CSN deneddyl inh: 49*; Bfl-1 A1 inh: -1; HNF4A DNA FP: 0; CSN5 deneddyl: 93*; MMP2 cntr CSN: 17*; Thrombin counter: -1

What do the screens show for `CCOC(=O)/C=C(\C)Sc1cc(O)c2ccccc2c1O`?
CSN deneddyl inh: 42*; HNF4A DNA FP: -4; CSN5 deneddyl: 51*; MMP2 cntr CSN: 24*; Thrombin counter: -27

How did Cc1cc(/C=N/Nc2ccc([N+](=O)[O-])cn2)c(C)n1-c1ccc(C(=O)O)cc1 do in these assays?
ZTA counter: -13; EBNA-1 inh: 3; LANA-H2A inh: 6; CSN deneddyl inh: 53*; Bfl-1 A1 inh: 1; HNF4A DNA FP: 16; CSN5 deneddyl: 90*; MMP2 cntr CSN: 13; Thrombin counter: 2

What do the screens show for `O=C(Nc1ccc(C(=O)O)cc1)/C(=C\c1cccc([N+](=O)[O-])c1)NC(=O)c1ccc(Br)o1`?
ZTA counter: 10; EBNA-1 inh: 3; LANA-H2A inh: -4; CSN deneddyl inh: -6; Bfl-1 A1 inh: 0; HNF4A DNA FP: -2

Results for N#C/C(=C\c1ccc(N2CCCCC2)o1)C(N)=O ?
ZTA counter: 0; EBNA-1 inh: 12; LANA-H2A inh: -34; CSN deneddyl inh: 106*; Bfl-1 A1 inh: 0; HNF4A DNA FP: 168; CSN5 deneddyl: 198*; MMP2 cntr CSN: -10; Thrombin counter: 15

How did COc1ccc(Cc2c(C3CCCCC3)nc3c(Cl)cc(C(F)(F)F)cn23)c(C)c1 do in these assays?
CSN deneddyl inh: -3; HNF4A DNA FP: 4

Results for C/C(=N\NC(=O)c1cc(-c2cccc([N+](=O)[O-])c2)n[nH]1)c1ccccc1O ?
ZTA counter: 10; EBNA-1 inh: 2; LANA-H2A inh: 1; CSN deneddyl inh: 40*; Bfl-1 A1 inh: 0; HNF4A DNA FP: -15; MMP2 cntr CSN: 5; Thrombin counter: 1

How did CC(=O)OC1CCC2C3CCc4cc(O)ccc4C3CCC12C (stereo not drawn) do in these assays?
CSN deneddyl inh: 3; HNF4A DNA FP: 1

What do the screens show for `CC(C)(C)OC(=O)N[C@@H](Cc1ccccc1)c1nnc(SCC(N)=O)o1`?
ZTA counter: -4; EBNA-1 inh: -4; LANA-H2A inh: 0; CSN deneddyl inh: 0; Bfl-1 A1 inh: 0; HNF4A DNA FP: 1

What do the screens show for `O=C(NN=Cc1c(O)ccc2ccccc12)c1ccc2c(c1)OCO2`?
LANA-H2A inh: 0; CSN deneddyl inh: 6; Bfl-1 A1 inh: 1; HNF4A DNA FP: 3

Results for COc1ccc(NC(=O)CSc2nnnn2C)cc1S(=O)(=O)N1CCCCC1 ?
ZTA counter: -13; CSN deneddyl inh: -3; HNF4A DNA FP: -6

How did O=C(COC(=O)CSc1ccc(Cl)cc1)Nc1ccccc1 do in these assays?
ZTA counter: -9; LANA-H2A inh: -1; CSN deneddyl inh: 2; Bfl-1 A1 inh: -2; HNF4A DNA FP: 1

How did COc1cc2cc3c(N)c(C(=O)Nc4sc(C)c(C)c4C#N)sc3nc2cc1OC do in these assays?
ZTA counter: 6; EBNA-1 inh: 4; LANA-H2A inh: 1; CSN deneddyl inh: 74*; Bfl-1 A1 inh: 0; HNF4A DNA FP: 15; CSN5 deneddyl: 82*; MMP2 cntr CSN: 1; Thrombin counter: 10

How did CCN1/C(=C/c2ccc3cc(C)ccc3[n+]2CC)Sc2ccccc21 do in these assays?
ZTA counter: 0; EBNA-1 inh: -10; LANA-H2A inh: -135; CSN deneddyl inh: 72*; Bfl-1 A1 inh: -1; HNF4A DNA FP: 119*; CSN5 deneddyl: 66*; MMP2 cntr CSN: -23*; Thrombin counter: -61

Results for COc1cccc(CC(NC(C)=O)C(=O)NC2CCN(C(=O)c3ccc(Cl)cc3)CC2)c1OC (stereo not drawn) ?
ZTA counter: 0; EBNA-1 inh: -8; LANA-H2A inh: 2; CSN deneddyl inh: -1; Bfl-1 A1 inh: 0; HNF4A DNA FP: 3
